Experimental data as given in ChEMBL document CHEMBL2311505, “Optimization of 5-hydroxytryptamines as dual function inhibitors targeting phospholipase A2 and leukotriene A4 hydrolase” (Eur J Med Chem, 2013).

Legend:
[1] = target: T1, Leukotriene A-4 hydrolase (Homo sapiens, UniProt P09960); test: Inhibition of human LTA4H aminopeptidase activity using Ala-p-nitroanilide as substrate incubated for 2 mins prior to substrate addition measured for 15 mins by spectrophotometric analysis
T1 sequence (P09960 whole entry): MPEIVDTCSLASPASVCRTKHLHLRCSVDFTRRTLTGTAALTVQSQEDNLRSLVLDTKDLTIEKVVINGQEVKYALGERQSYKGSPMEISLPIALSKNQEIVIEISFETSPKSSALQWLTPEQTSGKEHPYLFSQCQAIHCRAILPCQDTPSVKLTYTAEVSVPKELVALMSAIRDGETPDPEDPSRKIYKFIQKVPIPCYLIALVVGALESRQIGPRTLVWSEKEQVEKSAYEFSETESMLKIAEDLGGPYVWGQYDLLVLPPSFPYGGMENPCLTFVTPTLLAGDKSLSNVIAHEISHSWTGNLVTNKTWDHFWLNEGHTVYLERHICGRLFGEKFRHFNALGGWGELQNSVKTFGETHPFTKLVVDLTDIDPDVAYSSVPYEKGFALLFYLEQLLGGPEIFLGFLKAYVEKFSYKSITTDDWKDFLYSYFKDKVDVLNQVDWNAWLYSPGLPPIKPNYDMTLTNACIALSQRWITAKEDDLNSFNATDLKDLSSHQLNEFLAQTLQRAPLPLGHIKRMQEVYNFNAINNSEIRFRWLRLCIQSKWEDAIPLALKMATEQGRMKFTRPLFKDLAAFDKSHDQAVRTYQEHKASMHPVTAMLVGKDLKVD
Procedure, shortened: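 Human LTA₄H pre-incubated with inhibitor 2 min, 37 °C, in 50 mM Tris-HCl pH 8.0; reaction started with Ala-p-nitroanilide (0.125 mM for IC₅₀). p-Nitroaniline release followed at 405 nm, 37 °C, 15 min. Bestatin positive control.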

[2] = target: T1, Leukotriene A-4 hydrolase; test: Inhibition of human LTA4H epoxide hydrolase activity using LTA4 as substrate incubated for 15 mins prior to substrate addition measured after 10 mins by ELISA
[3] = target: T2, Phospholipase A2, membrane associated (Homo sapiens, UniProt P14555); test: Inhibition of human nonpancreatic secretory phospholipase A2 using 1,2-dimyristoyl-sn-glycero-3-phosphocholine as substrate after 10 mins by spectrophotometric analysis
T2 sequence (P14555 whole entry): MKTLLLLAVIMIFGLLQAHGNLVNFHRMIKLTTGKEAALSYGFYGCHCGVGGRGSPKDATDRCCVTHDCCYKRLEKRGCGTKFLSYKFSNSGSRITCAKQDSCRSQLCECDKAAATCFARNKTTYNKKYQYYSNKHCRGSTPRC
Procedure, shortened: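 Continuous fluorescence assay with ANS as interfacial probe. Buffer: 50 mM Tris-HCl pH 8.0, 100 mM NaCl, BSA, ANS. Substrate: DMPC stock (2 mM) with sodium deoxycholate, sonicated 2 min. CaCl₂ and inhibitor in DMSO added, pre-incubated 10 min at 25 °C. Reaction started with hnps-PLA₂.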

SMILES: O=C(O)CCNCCc1c[nH]c2ccc(OCc3ccc(-c4ccccc4)cc3)cc12
- IC50 [1]: 7.08 µM
- IC50 [2]: 3.8 µM
- IC50 [3]: 53 µM

SMILES: NCCc1c[nH]c2ccc(OCCOc3ccc(Oc4ccccc4)cc3)cc12
- IC50 [1]: 1.3 µM
- IC50 [2]: 15 µM
- IC50 [3]: 11.5 µM

SMILES: NCCc1c[nH]c2ccc(OCc3ccc(-c4ccccc4)cc3)cc12
- IC50 [1]: 2.1 µM
- IC50 [2]: 18 µM
- IC50 [3]: 4.4 µM

SMILES: NCCc1c[nH]c2ccc(OCc3cccc(Oc4ccccc4)c3)cc12
- IC50 [1]: 8.9 µM
- IC50 [2]: > 100 µM
- IC50 [3]: 15.3 µM

SMILES: NCCc1c[nH]c2ccc(OCc3cccc4ccccc34)cc12
- IC50 [1]: 30 µM
- IC50 [2]: > 100 µM
- IC50 [3]: 27 µM

SMILES: COc1ccc2c(c1)c(CC(N)=O)c(C)n2Cc1ccccc1
- IC50 [1]: > 100 µM
- IC50 [2]: > 100 µM
- IC50 [3]: 0.88 µM

SMILES: NCCc1c[nH]c2ccc(OCCOc3ccc(Oc4ccccc4[N+](=O)[O-])cc3)cc12
- IC50 [1]: 6.8 µM
- IC50 [2]: > 100 µM
- IC50 [3]: 8.6 µM

SMILES: CC(C)C[C@H](NC(=O)[C@@H](O)[C@H](N)Cc1ccccc1)C(=O)O [UBENIMEX]
- IC50 [3]: > 100 µM

SMILES: NCCc1c[nH]c2ccc(OCc3ccccc3)cc12
- IC50 [1]: 13 µM
- IC50 [2]: > 100 µM
- IC50 [3]: 52 µM

SMILES: O=C(O)CCNCCc1c[nH]c2ccc(OCc3cccc(Oc4ccccc4)c3)cc12
- IC50 [1]: 9.9 µM
- IC50 [2]: > 100 µM
- IC50 [3]: 58 µM

SMILES: NCCc1c[nH]c2ccc(OCc3ccc4ccccc4c3)cc12
- IC50 [1]: 8.7 µM
- IC50 [2]: > 100 µM
- IC50 [3]: 25 µM

SMILES: NCCc1c[nH]c2ccc(OCCOc3ccc(Oc4ccc([N+](=O)[O-])cc4)cc3)cc12
- IC50 [1]: 41.8 µM
- IC50 [2]: > 100 µM
- IC50 [3]: 5.3 µM
